In brackets after ≈: the same amount, converted by molar mass.
Legend:
Format in all cases: functional
Streptococcus pneumoniae [1] = test: Antimicrobial activity against drug-susceptible Streptococcus pneumoniae 3 after 20 hrs by agar dilution method; settings: Streptococcus pneumoniae, 20 h; read-out: MIC
Method in brief: (§1)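 Streptococci, H. influenzae and M. catarrhalis were precultured on blood agar plates. Suspensions of about 10⁶ CFU/ml were inoculated onto sensitivity disk agar supplemented with 5% horse blood and incubated at 37 °C for 20 h. MIC was read as the lowest drug concentration with no visible growth.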

Streptococcus pneumoniae [2] = test: Antimicrobial activity against Streptococcus pneumoniae 9 expressing mefA after 20 hrs by agar dilution method; settings: Streptococcus pneumoniae, 20 h; read-out: MIC; method in brief: as §1
Haemophilus influenzae [3] = test: Antimicrobial activity against drug-susceptible Haemophilus influenzae 4 after 20 hrs by agar dilution method; settings: Haemophilus influenzae, 20 h; read-out: MIC; method in brief: as §1
Haemophilus influenzae [4] = test: Antimicrobial activity against drug-susceptible Haemophilus influenzae 1 after 20 hrs by agar dilution method; settings: Haemophilus influenzae, 20 h; read-out: MIC; method in brief: as §1
Streptococcus pneumoniae [5] = test: Antimicrobial activity against Streptococcus pneumoniae 6 constitutively expressing ermB after 20 hrs by agar dilution method; settings: Streptococcus pneumoniae, 20 h; read-out: MIC; method in brief: as §1
Streptococcus pneumoniae [6] = test: Antimicrobial activity against Streptococcus pneumoniae 10 expressing mefA after 20 hrs by agar dilution method; settings: Streptococcus pneumoniae, 20 h; read-out: MIC; method in brief: as §1
Streptococcus pyogenes [7] = test: Antimicrobial activity against Streptococcus pyogenes 2 constitutively expressing ermB after 20 hrs by agar dilution method; method in brief: as §1
Streptococcus pneumoniae [8] = test: Antimicrobial activity against Streptococcus pneumoniae 4 constitutively expressing ermB after 20 hrs by agar dilution method; settings: Streptococcus pneumoniae, 20 h; read-out: MIC; method in brief: as §1
Moraxella catarrhalis [9] = test: Antimicrobial activity against drug-susceptible Moraxella catarrhalis 1 after 20 hrs by agar dilution method; settings: Moraxella catarrhalis, 20 h; read-out: MIC; method in brief: as §1
Staphylococcus aureus [10] = test: Antimicrobial activity against Staphylococcus aureus 6 expressing inducible ermB after 20 hrs by agar dilution method
Method in brief: (§2)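 Agar dilution MIC. S. aureus seed culture was grown in sensitivity test broth. Cell suspension (about 10⁶ CFU/ml) was inoculated onto sensitivity disk agar with 5% horse blood and incubated at 37 °C for 20 h. MIC was the lowest drug concentration that prevented visible growth.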

Haemophilus influenzae [11] = test: Antimicrobial activity against drug-susceptible Haemophilus influenzae 3 after 20 hrs by agar dilution method; settings: Haemophilus influenzae, 20 h; read-out: MIC; method in brief: as §1
Staphylococcus aureus [12] = test: Antimicrobial activity against Staphylococcus aureus 5 expressing inducible ermB after 20 hrs by agar dilution method; settings: Staphylococcus aureus, 20 h; read-out: MIC; method in brief: as §2
Streptococcus pneumoniae [13] = test: Antimicrobial activity against Streptococcus pneumoniae 8 expressing inducible ermB after 20 hrs by agar dilution method; settings: Streptococcus pneumoniae, 20 h; read-out: MIC; method in brief: as §1
Moraxella catarrhalis [14] = test: Antimicrobial activity against drug-susceptible Moraxella catarrhalis 2 after 20 hrs by agar dilution method; settings: Moraxella catarrhalis, 20 h; read-out: MIC; method in brief: as §1
Staphylococcus aureus [15] = test: Antimicrobial activity against Staphylococcus aureus 4 constitutively expressing ermA after 20 hrs by agar dilution method; method in brief: as §2
Staphylococcus aureus [16] = test: Antimicrobial activity against drug-susceptible Staphylococcus aureus 3 after 20 hrs by agar dilution method; settings: Staphylococcus aureus, 20 h; read-out: MIC; method in brief: as §2
Streptococcus pyogenes [17] = test: Antimicrobial activity against drug-susceptible Streptococcus pyogenes 1 after 20 hrs by agar dilution method; settings: Streptococcus pyogenes, 20 h; read-out: MIC; method in brief: as §1
Haemophilus influenzae [18] = test: Antimicrobial activity against drug-susceptible Haemophilus influenzae 2 after 20 hrs by agar dilution method; settings: Haemophilus influenzae, 20 h; read-out: MIC; method in brief: as §1
Streptococcus pneumoniae [19] = test: Antimicrobial activity against drug-susceptible Streptococcus pneumoniae 2 after 20 hrs by agar dilution method; settings: Streptococcus pneumoniae, 20 h; read-out: MIC; method in brief: as §1
Staphylococcus aureus [20] = test: Antimicrobial activity against drug-susceptible Staphylococcus aureus 2 after 20 hrs by agar dilution method; settings: Staphylococcus aureus, 20 h; read-out: MIC; method in brief: as §2
Streptococcus pyogenes [21] = test: Antimicrobial activity against Streptococcus pyogenes 3 expressing mefA after 20 hrs by agar dilution method; settings: Streptococcus pyogenes, 20 h; read-out: MIC; method in brief: as §1
Streptococcus pneumoniae [22] = test: Antimicrobial activity against Streptococcus pneumoniae 5 constitutively expressing ermB/mefA after 20 hrs by agar dilution method; settings: Streptococcus pneumoniae, 20 h; read-out: MIC; method in brief: as §1
Staphylococcus aureus [23] = test: Antimicrobial activity against drug-susceptible Staphylococcus aureus 209P JC-1 after 20 hrs by agar dilution method; settings: Staphylococcus aureus, 209P, 20 h; read-out: MIC; method in brief: as §2
Streptococcus pneumoniae [24] = test: Antimicrobial activity against drug-susceptible Streptococcus pneumoniae DP1 Type1 after 20 hrs by agar dilution method; settings: Streptococcus pneumoniae, 20 h; read-out: MIC; method in brief: as §1
Streptococcus pneumoniae [25] = test: Antimicrobial activity against Streptococcus pneumoniae 7 expressing inducible ermB after 20 hrs by agar dilution method; settings: Streptococcus pneumoniae, 20 h; read-out: MIC; method in brief: as §1

| MIC (Streptococcus pneumoniae [1]) [µg/mL] | MIC (Streptococcus pneumoniae [2]) [µg/mL] | MIC (Haemophilus influenzae [3]) [µg/mL] | MIC (Haemophilus influenzae [4]) [µg/mL] | MIC (Streptococcus pneumoniae [5]) [µg/mL] | MIC (Streptococcus pneumoniae [6]) [µg/mL] | MIC (Streptococcus pyogenes [7]) [µg/mL] | MIC (Streptococcus pneumoniae [8]) [µg/mL] | MIC (Moraxella catarrhalis [9]) [µg/mL] | MIC (Staphylococcus aureus [10]) [µg/mL] | MIC (Haemophilus influenzae [11]) [µg/mL] | MIC (Staphylococcus aureus [12]) [µg/mL] | MIC (Streptococcus pneumoniae [13]) [µg/mL] | MIC (Moraxella catarrhalis [14]) [µg/mL] | MIC (Staphylococcus aureus [15]) [µg/mL] | MIC (Staphylococcus aureus [16]) [µg/mL] | MIC (Streptococcus pyogenes [17]) [µg/mL] | MIC (Haemophilus influenzae [18]) [µg/mL] | MIC (Streptococcus pneumoniae [19]) [µg/mL] | MIC (Staphylococcus aureus [20]) [µg/mL] | SMILES | other results |
| --- | --- | --- | --- | --- | --- | --- | --- | --- | --- | --- | --- | --- | --- | --- | --- | --- | --- | --- | --- | --- | --- |
| 0.06 (≈ 0.0609 µM) | 0.06 (≈ 0.0609 µM) | 16 (≈ 16.2 µM) | 64 (≈ 65 µM) | 64 (≈ 65 µM) | 0.06 (≈ 0.0609 µM) | 64 (≈ 65 µM) | 64 (≈ 65 µM) | 2 (≈ 2.03 µM) | 1 (≈ 1.01 µM) | 16 (≈ 16.2 µM) | 0.5 (≈ 0.507 µM) | 2 (≈ 2.03 µM) | 2 (≈ 2.03 µM) | > 128 | 0.5 (≈ 0.507 µM) | 0.25 (≈ 0.254 µM) | 16 (≈ 16.2 µM) | 0.13 (≈ 0.132 µM) | 2 (≈ 2.03 µM) | CCOC(=O)[C@H]1[C@H](C)O[C@@H](O[C@H]2[C@H](N(C)C)[C@@H](O)[C@H](O[C@H]3[C@@H](CC=O)C[C@@H](C)[C@@H](O)CN(C)CCC[C@H](C/C=C/c4cccc5ccccc45)OC(=O)C[C@@H](OC(=O)CC)[C@@H]3OC)O[C@@H]2C)C[C@@]1(C)O | MIC (Streptococcus pyogenes [21]): 1 µg/mL (≈ 1.01 µM); MIC (Streptococcus pneumoniae [22]): 64 µg/mL (≈ 65 µM); MIC (Staphylococcus aureus [23]): 1 µg/mL (≈ 1.01 µM); MIC (Streptococcus pneumoniae [24]): 0.06 µg/mL (≈ 0.0609 µM); MIC (Streptococcus pneumoniae [25]): 4 µg/mL (≈ 4.06 µM) |
| 0.015 (≈ 0.0152 µM) | 0.03 (≈ 0.0304 µM) | 8 (≈ 8.11 µM) | 32 (≈ 32.4 µM) | 128 (≈ 130 µM) | 0.03 (≈ 0.0304 µM) | > 128 | 128 (≈ 130 µM) | 1 (≈ 1.01 µM) | 0.5 (≈ 0.507 µM) | 8 (≈ 8.11 µM) | 0.25 (≈ 0.253 µM) | 8 (≈ 8.11 µM) | 2 (≈ 2.03 µM) | > 128 | 0.25 (≈ 0.253 µM) | 0.06 (≈ 0.0608 µM) | 2 (≈ 2.03 µM) | 0.015 (≈ 0.0152 µM) | 0.5 (≈ 0.507 µM) | CCOC(=O)[C@H]1[C@H](C)O[C@@H](O[C@H]2[C@H](N(C)C)[C@@H](O)[C@H](O[C@H]3[C@@H](CC=O)C[C@@H](C)[C@@H](O)CN(C)CC(/C=C/Cc4cccc5cccnc45)CCOC(=O)C[C@@H](OC(=O)CC)[C@@H]3OC)O[C@@H]2C)C[C@]1(C)O (stereo not given in full) | MIC (Streptococcus pyogenes [21]): 0.25 µg/mL (≈ 0.253 µM); MIC (Streptococcus pneumoniae [22]): 128 µg/mL (≈ 130 µM); MIC (Staphylococcus aureus [23]): 0.25 µg/mL (≈ 0.253 µM); MIC (Streptococcus pneumoniae [24]): 0.015 µg/mL (≈ 0.0152 µM); MIC (Streptococcus pneumoniae [25]): 8 µg/mL (≈ 8.11 µM) |
| 0.015 (≈ 0.0152 µM) | 0.015 (≈ 0.0152 µM) | 8 (≈ 8.11 µM) | 32 (≈ 32.4 µM) | 128 (≈ 130 µM) | 0.03 (≈ 0.0304 µM) | > 128 | 128 (≈ 130 µM) | 1 (≈ 1.01 µM) | 0.25 (≈ 0.253 µM) | 8 (≈ 8.11 µM) | 0.13 (≈ 0.132 µM) | 8 (≈ 8.11 µM) | 1 (≈ 1.01 µM) | > 128 | 0.13 (≈ 0.132 µM) | 0.03 (≈ 0.0304 µM) | 2 (≈ 2.03 µM) | 0.03 (≈ 0.0304 µM) | 0.5 (≈ 0.507 µM) | CCOC(=O)[C@H]1[C@H](C)O[C@@H](O[C@H]2[C@H](N(C)C)[C@@H](O)[C@H](O[C@H]3[C@@H](CC=O)C[C@@H](C)[C@@H](O)CN(C)CC(/C=C/Cc4cncc5ccccc45)CCOC(=O)C[C@@H](OC(=O)CC)[C@@H]3OC)O[C@@H]2C)C[C@@]1(C)O (stereo not given in full) | MIC (Streptococcus pyogenes [21]): 0.25 µg/mL (≈ 0.253 µM); MIC (Streptococcus pneumoniae [22]): 128 µg/mL (≈ 130 µM); MIC (Staphylococcus aureus [23]): 0.25 µg/mL (≈ 0.253 µM); MIC (Streptococcus pneumoniae [24]): 0.015 µg/mL (≈ 0.0152 µM); MIC (Streptococcus pneumoniae [25]): 8 µg/mL (≈ 8.11 µM) |
| 0.06 (≈ 0.0607 µM) | 0.06 (≈ 0.0607 µM) | 8 (≈ 8.1 µM) | 64 (≈ 64.8 µM) | > 128 | 0.06 (≈ 0.0607 µM) | > 128 | > 128 | 2 (≈ 2.02 µM) | 0.5 (≈ 0.506 µM) | 8 (≈ 8.1 µM) | 0.25 (≈ 0.253 µM) | 32 (≈ 32.4 µM) | 2 (≈ 2.02 µM) | > 128 | 0.25 (≈ 0.253 µM) | 0.13 (≈ 0.132 µM) | 4 (≈ 4.05 µM) | 0.06 (≈ 0.0607 µM) | 0.5 (≈ 0.506 µM) | CCOC(=O)[C@H]1[C@H](C)O[C@@H](O[C@H]2[C@H](N(C)C)[C@@H](O)[C@H](O[C@H]3[C@@H](CC=O)C[C@@H](C)[C@@H](O)CN(C)CCC[C@@H](CCCc4ccnc5ccccc45)OC(=O)C[C@@H](OC(=O)CC)[C@@H]3OC)O[C@@H]2C)C[C@@]1(C)O | MIC (Streptococcus pyogenes [21]): 0.5 µg/mL (≈ 0.506 µM); MIC (Streptococcus pneumoniae [22]): > 128 µg/mL; MIC (Staphylococcus aureus [23]): 0.25 µg/mL (≈ 0.253 µM); MIC (Streptococcus pneumoniae [24]): 0.03 µg/mL (≈ 0.0304 µM); MIC (Streptococcus pneumoniae [25]): 32 µg/mL (≈ 32.4 µM) |
